Measured values published in ChEMBL document CHEMBL1275461, “Early bactericidal activity and pharmacokinetics of the diarylquinoline TMC207 in treatment of pulmonary tuberculosis” (Antimicrob Agents Chemother, 2008).

Key:
[1] = Cmax in pulmonary tuberculosis patient at 100 […], po once daily for 7 days by liquid chromatography-MS/MS analysis; format: ADME, organism-based; design: dose 100 mg/kg, route oral; settings: human, in vivo
How it was run: (§1)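 Treatment-naïve smear-positive pulmonary TB patients, hospitalized; 7-day oral once-daily monotherapy, directly observed, within 30 min after breakfast. Heparinized plasma taken predose and 1, 2, 3, 4, 5, 6, 8, 12 and 24 h postdose on day 7, plus predose on days 5 and 6. Parent drug and N-monodesmethyl metabolite measured by validated LC-MS/MS. Noncompartmental parameters; AUC0-24 by linear trapezoidal rule.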

[2] = Drug uptake in pulmonary tuberculosis patient at 100 […], po once daily for 7 days by liquid chromatography-MS/MS analysis; format: ADME, organism-based; design: dose 100 mg/kg, route oral; settings: human, in vivo, read-out: Drug uptake; how it was run: as §1
[3] = tested on: Mycobacterium tuberculosis; experiment: Bactericidal activity against Mycobacterium tuberculosis in pulmonary tuberculosis patient assessed as reduction in sputum bacterial count at 100 […], po once daily measured after 2 days; format: functional
How it was run: (§2)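 Hospitalized treatment-naïve smear-positive patients took oral doses once daily, observed, after breakfast. Sputum was pooled over 16 h overnight at baseline, after each of the 7 dosing days, and on the night after the first standard-therapy dose. Sputum was stirred, digested with dithiothreitol for 20 min at room temperature, and diluted 10-fold. Dilutions were plated in quadruplicate on selective 7H11 agar and counted after 3-4 weeks at 37°C at 20-200 colonies. The read-out was change in log10 CFU/ml from baseline, with a count of 0 set to log 0.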

Homo sapiens [4] = experiment: Toxicity in pulmonary tuberculosis patient assessed as rash at 100 […], po once daily; format: organism-based; design: dose 100 mg/kg, route oral; settings: in vivo
Homo sapiens [5] = experiment: Cardiotoxicity in pulmonary tuberculosis patient assessed as increase in QT interval at 400 mg/kg, po once daily for 7 days; format: toxicity, organism-based; design: dose 400 mg/kg, route oral; settings: in vivo, 168 h
[6] = tested on: Mycobacterium tuberculosis; experiment: Bactericidal activity against Mycobacterium tuberculosis in pulmonary tuberculosis patient assessed as reduction in sputum bacterial count at 25 mg/kg, po once daily measured after 5 days; format: functional; how it was run: as §2
[7] = Tmax in pulmonary tuberculosis patient at 100 […], po once daily for 7 days by liquid chromatography-MS/MS analysis; format: ADME, organism-based; design: dose 100 mg/kg, route oral; settings: human, in vivo; how it was run: as §1
Homo sapiens [8] = experiment: Cardiotoxicity in pulmonary tuberculosis patient assessed as increase in QT interval at 100 […], po once daily for 7 days; format: toxicity, organism-based; design: dose 100 mg/kg, route oral; settings: in vivo, 168 h
[9] = tested on: Mycobacterium tuberculosis; experiment: Bactericidal activity against Mycobacterium tuberculosis in pulmonary tuberculosis patient assessed as reduction in sputum bacterial count at 25 […], po once daily measured after 4 days; format: functional; how it was run: as §2
Homo sapiens [10] = experiment: Toxicity in pulmonary tuberculosis patient assessed as diarrhea at 400 mg/kg, po once daily; format: organism-based; design: dose 400 mg/kg, route oral; settings: in vivo
[11] = tested on: Mycobacterium tuberculosis; experiment: Bactericidal activity against Mycobacterium tuberculosis in pulmonary tuberculosis patient assessed as reduction in sputum bacterial count at 25 mg/kg, po once daily measured after 7 days; format: functional; how it was run: as §2
[12] = Cmax in pulmonary tuberculosis patient at 400 mg/kg, po once daily for 7 days by liquid chromatography-MS/MS analysis; format: ADME, organism-based; design: dose 400 mg/kg, route oral; settings: human, in vivo; how it was run: as §1
Homo sapiens [13] = experiment: Steady-state plasma concentration in pulmonary tuberculosis patient at 25 mg/kg, po once daily for 7 days by liquid chromatography-MS/MS analysis; format: ADME, organism-based; design: dose 25 mg/kg, route oral; settings: in vivo, 168 h; how it was run: as §1
[14] = tested on: Mycobacterium tuberculosis; experiment: Bactericidal activity against Mycobacterium tuberculosis in pulmonary tuberculosis patient assessed as reduction in sputum bacterial count at 100 […], po once daily measured on day 8 after starting standard TB therapy; format: functional; how it was run: as §2
[15] = tested on: Mycobacterium tuberculosis; experiment: Bactericidal activity against Mycobacterium tuberculosis in pulmonary tuberculosis patient assessed as reduction in sputum bacterial count at 400 mg/kg, po once daily measured after 7 days; format: functional; how it was run: as §2
[16] = tested on: Mycobacterium tuberculosis; experiment: Bactericidal activity against Mycobacterium tuberculosis in pulmonary tuberculosis patient assessed as reduction in sputum bacterial count at 25 […], po once daily measured after 2 days; format: functional; how it was run: as §2
Homo sapiens [17] = experiment: Steady-state plasma concentration in pulmonary tuberculosis patient at 100 […], po once daily for 7 days by liquid chromatography-MS/MS analysis; format: ADME, organism-based; design: dose 100 mg/kg, route oral; settings: in vivo, 168 h; how it was run: as §1
[18] = Drug uptake in pulmonary tuberculosis patient at 400 mg/kg, po once daily for 7 days by liquid chromatography-MS/MS analysis; format: ADME, organism-based; design: dose 400 mg/kg, route oral; settings: human, in vivo, read-out: Drug uptake; how it was run: as §1
Homo sapiens [19] = experiment: Toxicity in pulmonary tuberculosis patient assessed as hemoptysis at 400 mg/kg, po once daily; format: organism-based; design: dose 400 mg/kg, route oral; settings: in vivo
[20] = tested on: Mycobacterium tuberculosis; experiment: Bactericidal activity against Mycobacterium tuberculosis in pulmonary tuberculosis patient assessed as reduction in sputum bacterial count at 400 mg/kg, po once daily measured on day 8 after starting standard TB therapy; format: functional; how it was run: as §2
[21] = Cmax in pulmonary tuberculosis patient at 25 mg/kg, po once daily for 7 days by liquid chromatography-MS/MS analysis; format: ADME, organism-based; design: dose 25 mg/kg, route oral; settings: human, in vivo; how it was run: as §1
[22] = AUC (0 to 24 hrs) in pulmonary tuberculosis patient at 100 […], po once daily for 7 days by liquid chromatography-MS/MS analysis; format: ADME, organism-based; design: time < 24 hr, dose 100 mg/kg, route oral; settings: human, plasma
How it was run: (§3)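 Treatment-naïve, sputum smear-positive patients, hospitalized, took the drug orally once daily under direct observation within 30 min after breakfast. On day 7, heparinized plasma was drawn predose and at 1, 2, 3, 4, 5, 6, 8, 12 and 24 h for parent drug and M2 metabolite. Levels were measured by validated LC-MS/MS, and AUC0-24 was calculated noncompartmentally by the linear trapezoidal rule.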

[23] = tested on: Mycobacterium tuberculosis; experiment: Bactericidal activity against Mycobacterium tuberculosis in pulmonary tuberculosis patient assessed as reduction in sputum bacterial count at 25 mg/kg, po once daily measured on day 8 after starting standard TB therapy; format: functional; how it was run: as §2
[24] = AUC (0 to 24 hrs) in pulmonary tuberculosis patient at 400 mg/kg, po once daily for 7 days by liquid chromatography-MS/MS analysis; format: ADME, organism-based; design: time < 24 hr, dose 400 mg/kg, route oral; settings: human, plasma; how it was run: as §3

With `COc1nc2ccc(Br)cc2cc1[C@@H](c1ccccc1)[C@@](O)(CCN(C)C)c1cccc2ccccc12` [BEDAQUILINE] as the molecule, how does the Cmax [1] read?
The Cmax was 1210 ng/mL.

What about the concentration at 168 h [2] of the same molecule?
The concentration at 168 h was 391 ng/mL.

What about the log10CFU/ml [3] of the same molecule?
Its log10CFU/ml is -0.2.

And the Activity (Homo sapiens [4])?
The Activity was 7%.

And the Time (Homo sapiens [5])?
The Time was 18.8 ms.

What about the log10CFU/ml [6] of the same molecule?
Its log10CFU/ml is -0.09.

What about the Tmax [7] of the same molecule?
Its Tmax is 4 h.

And the Time (Homo sapiens [8])?
The Time was 7.1 ms.

And the log10CFU/ml [9]?
The log10CFU/ml was -0.22.

What about the Activity (Homo sapiens [10]) of the same molecule?
The Activity was 7%.

What about the log10CFU/ml [11] of the same molecule?
Its log10CFU/ml is -0.04.

What about the Cmax [12] of the same molecule?
Its Cmax is 5500 ng/mL.

What about the Css (Homo sapiens [13]) of the same molecule?
The Css was 165.5 ng/mL.

What about the log10CFU/ml [14] of the same molecule?
The log10CFU/ml was -0.71.

What about the log10CFU/ml [15] of the same molecule?
Its log10CFU/ml is -0.77.

What about the log10CFU/ml [16] of the same molecule?
Its log10CFU/ml is 0.02.

And the Css (Homo sapiens [17])?
The Css was 667.7 ng/mL.

And the concentration at 168 h [18]?
The concentration at 168 h was 1530 ng/mL.

What about the Activity (Homo sapiens [19]) of the same molecule?
Its Activity is 21.4%.

And the log10CFU/ml [20]?
The log10CFU/ml was -1.14.

What about the Cmax [21] of the same molecule?
The Cmax was 319 ng/mL.

And the AUC at 24 h [22]?
The AUC at 24 h was 16000 ng·h/mL.

And the log10CFU/ml [23]?
Its log10CFU/ml is -0.46.

And the AUC at 24 h [24]?
Its AUC at 24 h is 64800 ng·h/mL.
